{"source": "the RNAGym collection of RNA variant scans (doi:10.1126/science.aae0568)", "parents": {"B1": {"name": "tRNA (parent)", "chain": "GUUCCGUUGGCGUAAUGGUAACGCGUCUCCCUCCUAAGGAGAAGACUGCGGGUUCGAGUCCCGUACGGAACG"}}, "note": "Variants at the floor of the assay were thinned out.", "data": [{"variants_of": "B1", "assay": "yeast fitness relative to wild type (ratio to wild type); higher = fitter; tRNA-Arg(CCU), competitive growth, 37 C, YPD", "in_short": "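Variants of the tRNA-Arg(CCU) gene, chemically synthesised with a 3% per-site mutation rate at 69 sites, were placed at the native genomic locus in Saccharomyces cerevisiae. The pooled strains were competed in YPD at 37°C for 24 hours in six parallel replicates. Gene amplicons from the start population and from each end population were read by 100-nucleotide paired-end sequencing. Darwinian fitness relative to wild type came from changes in genotype frequencies; genotypes needed ≥ 100 starting reads, and estimates < 0.5 were set to 0.5.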", "values": [{"variant": "GUUCCGUUGGCGUAAUGGUAACGCGUCUCCCUCCUAAGGAGAAGACUGCGGGUUCGAGCCGCGUACGGAACG", "note": "[U59C C61G]", "yeast fitness": 0.588}, {"variant": "GUUCCGUUGGCGUAAUGGUAACGCGUCUCCCUCCUAAGGAGAAGACUGCGGGUUCGAGCCCAGUACGGAACG", "note": "[U59C C62A]", "yeast fitness": 0.75}, {"variant": "GUUCCGUUGGCGUAAUGGUAACGCGUCUCCCUCCUAAGGAGAAGACUGCGGGUUCGAGCCCUGUACGUAACG", "note": "[U59C C62U G68U]", "yeast fitness": 0.609}, {"variant": "GUUCCGUUGGCGUAAUGGUAACGCGUCUCCCUCCUAAGGAGAAGACUGCGGGUUCGAGCCCCGUAGGGAACG", "note": "[U59C C66G]", "yeast fitness": 0.668}, {"variant": "GUUCCGUUGGCGUAAUGGUAACGCGUCUCCCUCCUAAGGAGAAGACUGCGGGUUCGAGCCCCGUAUGGAACG", "note": "[U59C C66U]", "yeast fitness": 0.911}, {"variant": "GUUCCGUUGGCGUAAUGGUAACGCGUCUCCCUCCUAAGGAGAAGACUGCGGGUUCGAGCCCCGUACAGAACG", "note": "[U59C G67A]", "yeast fitness": 0.835}, {"variant": "GUUCCGUUGGCGUAAUGGUAACGCGUCUCCCUCCUAAGGAGAAGACUGCGGGUUCGAGCCCCGUACGCAACG", "note": "[U59C G68C]", "yeast fitness": 0.765}, {"variant": "GUUCCGUUGGCGUAAUGGUAACGCGUCUCCCUCCUAAGGAGAAGACUGCGGGUUCGAGCCCCGAACGGAACG", "note": "[U59C U64A]", "yeast fitness": 0.677}, {"variant": "GUUCCGUUGGCGUAAUGGUAACGCGUCUCCCUCCUAAGGAGAAGACUGCGGGUUCGAGCCCCGCACGGAACG", "note": "[U59C U64C]", "yeast fitness": 0.92}, {"variant": "GUUCCGUUGGCGUAAUGGUAACGCGUCUCCCUCCUAAGGAGAAGACUGCGGGUUCGAGGCCCGUCCGGAACG", "note": "[U59G A65C]", "yeast fitness": 0.558}, {"variant": "GUUCCGUUGGCGUAAUGGUAACGCGUCUCCCUCCUAAGGAGAAGACUGCGGGUUCGAGGCCCGUCAGGAACG", "note": "[U59G A65C C66A]", "yeast fitness": "≤ 0.5"}, {"variant": "GUUCCGUUGGCGUAAUGGUAACGCGUCUCCCUCCUAAGGAGAAGACUGCGGGUUCGAGGCCCGUACGGCACG", "note": "[U59G A69C]", "yeast fitness": 0.653}, {"variant": "GUUCCGUUGGCGUAAUGGUAACGCGUCUCCCUCCUAAGGAGAAGACUGCGGGUUCGAGGCCCGUACGGGACG", "note": "[U59G A69G]", "yeast fitness": 1}, {"variant": "GUUCCGUUGGCGUAAUGGUAACGCGUCUCCCUCCUAAGGAGAAGACUGCGGGUUCGAGGCCCGUACGGAUCG", "note": "[U59G A70U]", "yeast fitness": 0.747}, {"variant": "GUUCCGUUGGCGUAAUGGUAACGCGUCUCCCUCCUAAGGAGAAGACUGCGGGUUCGAGGACCGUACGGAACG", "note": "[U59G C60A]", "yeast fitness": 0.509}, {"variant": "GUUCCGUUGGCGUAAUGGUAACGCGUCUCCCUCCUAAGGAGAAGACUGCGGGUUCGAGGCCCGUACCGAACG", "note": "[U59G G67C]", "yeast fitness": 0.659}, {"variant": "GUUCCGUUGGCGUAAUGGUAACGCGUCUCCCUCCUAAGGAGAAGACUGCGGGUUCGAGGCCCGCUCGGAACG", "note": "[U59G U64C A65U]", "yeast fitness": "≤ 0.5"}, {"variant": "GUUCCGUUGGCGUAAUGGUAACGCGUCUCCCUCCUAAGGAGAAGACUGCGGGUUCGAGUACCGUACGGAACG", "note": "[C60A]", "yeast fitness": 0.613}, {"variant": "GUUCCGUUGGCGUAAUGGUAACGCGUCUCCCUCCUAAGGAGAAGACUGCGGGUUCGAGUACCGUUCGGAACG", "note": "[C60A A65U]", "yeast fitness": 0.58}, {"variant": "GUUCCGUUGGCGUAAUGGUAACGCGUCUCCCUCCUAAGGAGAAGACUGCGGGUUCGAGUACCGUACGGAUCG", "note": "[C60A A70U]", "yeast fitness": 0.68}, {"variant": "GUUCCGUUGGCGUAAUGGUAACGCGUCUCCCUCCUAAGGAGAAGACUGCGGGUUCGAGUAGCGUACGGAACG", "note": "[C60A C61G]", "yeast fitness": 0.635}, {"variant": "GUUCCGUUGGCGUAAUGGUAACGCGUCUCCCUCCUAAGGAGAAGACUGCGGGUUCGAGUAGCGUUCGGAACG", "note": "[C60A C61G A65U]", "yeast fitness": "≤ 0.5"}, {"variant": "GUUCCGUUGGCGUAAUGGUAACGCGUCUCCCUCCUAAGGAGAAGACUGCGGGUUCGAGUAUCGUACGGAACG", "note": "[C60A C61U]", "yeast fitness": 0.599}, {"variant": "GUUCCGUUGGCGUAAUGGUAACGCGUCUCCCUCCUAAGGAGAAGACUGCGGGUUCGAGUACUGUACGGAACG", "note": "[C60A C62U]", "yeast fitness": 0.624}, {"variant": "GUUCCGUUGGCGUAAUGGUAACGCGUCUCCCUCCUAAGGAGAAGACUGCGGGUUCGAGUACCAUACGGAACG", "note": "[C60A G63A]", "yeast fitness": 0.584}, {"variant": "GUUCCGUUGGCGUAAUGGUAACGCGUCUCCCUCCUAAGGAGAAGACUGCGGGUUCGAGUACCGUACAGAACG", "note": "[C60A G67A]", "yeast fitness": 0.679}, {"variant": "GUUCCGUUGGCGUAAUGGUAACGCGUCUCCCUCCUAAGGAGAAGACUGCGGGUUCGAGUACCGUACGUAACG", "note": "[C60A G68U]", "yeast fitness": 0.587}, {"variant": "GUUCCGUUGGCGUAAUGGUAACGCGUCUCCCUCCUAAGGAGAAGACUGCGGGUUCGAGUGCCGUACGGAACG", "note": "[C60G]", "yeast fitness": 0.664}, {"variant": "GUUCCGUUGGCGUAAUGGUAACGCGUCUCCCUCCUAAGGAGAAGACUGCGGGUUCGAGUGCCGUGCGGAACG", "note": "[C60G A65G]", "yeast fitness": 0.755}, {"variant": "GUUCCGUUGGCGUAAUGGUAACGCGUCUCCCUCCUAAGGAGAAGACUGCGGGUUCGAGUGCCGUACGGGACG", "note": "[C60G A69G]", "yeast fitness": 0.597}, {"variant": "GUUCCGUUGGCGUAAUGGUAACGCGUCUCCCUCCUAAGGAGAAGACUGCGGGUUCGAGUGCCGUACGGUUCG", "note": "[C60G A69U A70U]", "yeast fitness": 0.545}, {"variant": "GUUCCGUUGGCGUAAUGGUAACGCGUCUCCCUCCUAAGGAGAAGACUGCGGGUUCGAGUGCCGUACGGACCG", "note": "[C60G A70C]", "yeast fitness": 0.66}, {"variant": "GUUCCGUUGGCGUAAUGGUAACGCGUCUCCCUCCUAAGGAGAAGACUGCGGGUUCGAGUGCCGUACGGAGCG", "note": "[C60G A70G]", "yeast fitness": 0.58}, {"variant": "GUUCCGUUGGCGUAAUGGUAACGCGUCUCCCUCCUAAGGAGAAGACUGCGGGUUCGAGUGCCGUACGGAUCG", "note": "[C60G A70U]", "yeast fitness": 0.624}, {"variant": "GUUCCGUUGGCGUAAUGGUAACGCGUCUCCCUCCUAAGGAGAAGACUGCGGGUUCGAGUGGCGUACGGAACG", "note": "[C60G C61G]", "yeast fitness": "≤ 0.5"}, {"variant": "GUUCCGUUGGCGUAAUGGUAACGCGUCUCCCUCCUAAGGAGAAGACUGCGGGUUCGAGUGUCGUACGGAACG", "note": "[C60G C61U]", "yeast fitness": 0.626}, {"variant": "GUUCCGUUGGCGUAAUGGUAACGCGUCUCCCUCCUAAGGAGAAGACUGCGGGUUCGAGUGUCAUACGGAACG", "note": "[C60G C61U G63A]", "yeast fitness": "≤ 0.5"}, {"variant": "GUUCCGUUGGCGUAAUGGUAACGCGUCUCCCUCCUAAGGAGAAGACUGCGGGUUCGAGUGCGGUACGGAGCG", "note": "[C60G C62G A70G]", "yeast fitness": "≤ 0.5"}]}]}
